From BindingDB's records for doi:10.1021/jm00130a016 (American Cyanamid, 1989)

Tests used:
[1] = target: T1, Sterol O-acyltransferase 1 (Homo sapiens, UniProt P35610); test: In vitro inhibitory concentration against ACAT derived from smooth muscle cells from thoracic aorta of monkeys
T1 sequence (P35610 whole entry): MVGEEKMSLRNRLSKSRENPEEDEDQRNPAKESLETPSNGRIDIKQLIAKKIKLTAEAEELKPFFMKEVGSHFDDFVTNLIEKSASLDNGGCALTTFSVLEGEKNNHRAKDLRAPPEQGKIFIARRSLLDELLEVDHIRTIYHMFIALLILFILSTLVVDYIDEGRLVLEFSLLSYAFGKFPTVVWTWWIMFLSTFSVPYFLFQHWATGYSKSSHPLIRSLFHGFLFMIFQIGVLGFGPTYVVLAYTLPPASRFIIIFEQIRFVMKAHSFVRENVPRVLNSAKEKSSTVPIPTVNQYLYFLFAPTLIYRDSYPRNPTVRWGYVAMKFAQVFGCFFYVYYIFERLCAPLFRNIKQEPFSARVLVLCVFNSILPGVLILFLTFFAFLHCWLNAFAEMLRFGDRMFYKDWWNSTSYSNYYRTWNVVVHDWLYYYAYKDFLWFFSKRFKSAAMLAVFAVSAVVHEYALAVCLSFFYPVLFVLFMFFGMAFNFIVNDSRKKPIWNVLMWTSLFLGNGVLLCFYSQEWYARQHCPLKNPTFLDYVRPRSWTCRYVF
How it was run: (§1)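 Aortic smooth-muscle cells from African green monkey thoracic aorta, grown 48 h in DMEM/10% FCS with LDL from hypercholesterolemic monkeys plus graded compound concentrations (methanol). Albumin-bound [14C]oleate then added for 2.5 h; cells trypsinized, Folch lipid extraction, [14C]cholesteryl esters isolated by TLC and counted by scintillation; IC50 derived.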

[2] = target: T1, Sterol O-acyltransferase 1; test: In vitro inhibitory concentration against acyl coenzyme A:cholesterol acyltransferase derived from smooth muscle cells from thoracic aorta of monkeys; how it was run: as §1
[3] = target: T2, Sterol O-acyltransferase 1 (Rattus norvegicus, UniProt O70536); test: In vitro inhibitory concentration against […] derived from rat adrenals
T2 sequence (O70536 whole entry): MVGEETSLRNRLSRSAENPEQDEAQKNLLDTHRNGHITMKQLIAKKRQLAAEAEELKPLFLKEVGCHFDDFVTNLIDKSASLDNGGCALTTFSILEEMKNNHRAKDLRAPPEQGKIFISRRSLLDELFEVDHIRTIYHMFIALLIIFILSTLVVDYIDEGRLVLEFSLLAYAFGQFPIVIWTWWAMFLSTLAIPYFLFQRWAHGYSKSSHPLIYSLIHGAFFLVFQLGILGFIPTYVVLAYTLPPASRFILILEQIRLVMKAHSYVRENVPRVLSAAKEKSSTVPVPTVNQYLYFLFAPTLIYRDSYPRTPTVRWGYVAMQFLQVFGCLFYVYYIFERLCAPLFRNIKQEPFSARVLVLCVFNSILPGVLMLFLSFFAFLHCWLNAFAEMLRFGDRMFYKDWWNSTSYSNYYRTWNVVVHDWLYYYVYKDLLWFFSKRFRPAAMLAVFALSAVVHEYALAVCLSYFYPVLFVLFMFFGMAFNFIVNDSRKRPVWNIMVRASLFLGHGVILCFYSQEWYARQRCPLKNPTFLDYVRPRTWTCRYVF

[4] = target: T1, Sterol O-acyltransferase 1; test: In vitro inhibitory concentration against […] derived from smooth muscle cells from thoracic aorta of monkeys

SMILES	IC50 [2]	also measured
CCCCN(C(=O)Nc1ccc(C)cc1C)c1ccccc1		IC50 [1]: 26.9 µM
CCCCN(Cc1ccccc1)C(=O)Nc1c(Cl)cc(Cl)cc1Cl	3.62 µM	
O=C(Nc1cccc(Cl)c1)N(Cc1ccccc1)Cc1ccccc1	39.9 µM	
CC(C)(C)CCN(Cc1cccs1)C(=O)Nc1ccc(F)cc1F	17 µM	
Cc1c(Cl)cccc1NC(=O)N(CCC(C)(C)C)Cc1cccs1	6.3 µM	
CC(C)(C)CCN(Cc1cccs1)C(=O)Nc1c(Cl)cc(Cl)cc1Cl	2.62 µM	
CCCCCCCN(Cc1ccco1)C(=O)Nc1cc(C)c(C)cc1C		IC50 [3]: 2240 nM; IC50 [4]: 140 nM
Cc1cc(C)c(NC(=O)N(Cc2ccccc2)Cc2ccccc2)cc1C		IC50 [1]: 1.08 µM
CCCCN(CCCC)C(=O)Nc1cccc(C)c1	24 µM	
CCCCN(Cc1ccccc1)C(=O)Nc1ccc(C)cc1C	1.83 µM	
CCCCN(CCCC)C(=O)Nc1ccc(C)c(Cl)c1	12.8 µM	
